Source: ChEMBL document CHEMBL5150021, “Identification of 5-(Aryl/Heteroaryl)amino-4-quinolones as Potent Membrane-Disrupting Agents to Combat Antibiotic-Resistant Gram-Positive Bacteria” (J Med Chem, 2022)
≈ marks a conversion by molar mass, not a printed value.

Tested on: Staphylococcus aureus
Assay: Antibacterial activity against methicillin resistant Staphylococcus aureus FPR3757 assessed as inhibition of bacterial growth incubated for 24 hrs by CLSI based method
Format: functional
Conditions: read-out: MIC100
Method in brief: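 It was mixed 1:1 with twofold serial compound dilutions and incubated stationary at 37 °C for 24 h. MIC was the lowest concentration giving complete inhibition of observable growth, with an oxacillin control.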

Row | Compound | MIC
1 | CN(C)S(=O)(=O)c1ccc2c(Nc3ccc(F)c(F)c3)cc(C(F)(F)F)nc2c1 | > 32 µg/mL
2 | O=c1cc(Nc2cc(C(F)(F)F)nc3cc(C(F)(F)F)ccc23)cc[nH]1 | > 32 µg/mL
3 | FC(F)(F)c1ccc2c(Nc3ccccc3)cc(C(F)(F)F)nc2c1 | 128 µg/mL (≈ 359 µM)
4 | COc1ccc(Nc2cc(C(F)(F)F)nc3cc(C(F)(F)F)ccc23)cn1 | > 128 µg/mL
5 | FC(F)(F)Oc1cccc(Nc2nc(C(F)(F)F)nc3cc(C(F)(F)F)ccc23)c1 | 1 µg/mL (≈ 2.27 µM)
6 | CN(C)c1ccc(Nc2cc(C(F)(F)F)cc3[nH]c(C(F)(F)F)cc(=O)c23)nc1 | 2 µg/mL (≈ 4.8 µM)
7 | Fc1cc(F)c2nc(C(F)(F)F)cc(Nc3ccc(C(F)(F)F)cn3)c2c1F | > 32 µg/mL
8 | Fc1ccc2c(Nc3ccc(Cl)c(Cl)c3)cc(C(F)(F)F)nc2c1 | 0.5 µg/mL (≈ 1.33 µM)
9 | FC(F)(F)Oc1cccc(Oc2cc(C(F)(F)F)nc3cc(C(F)(F)F)ccc23)c1 | > 32 µg/mL
10 | CCc1ccc2c(O)cc(C(F)(F)F)nc2c1 | 640 µg/mL (≈ 2650 µM)
11 | Oc1cc(C(F)(F)F)nc2ccccc12 | 320 µg/mL (≈ 1500 µM)
12 | FC(F)(F)c1ccc(Nc2cc(N3CCNCC3)c3ccc(C(F)(F)F)cc3n2)nc1 | 4 µg/mL (≈ 9.06 µM)
